For one assay, the species on record is Sus scrofa. Nature of the assay: Relaxant effect on PGF2-alpha precontracted porcine coronary arteries. It is filed as functional, organism-based. The method, boiled down:
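Porcine coronary strips held at 1 g resting tension. Endothelium confirmed by 7 × 10^-9 M bradykinin relaxation after 50 mM KCl. Contraction with PGF2α (final 10^-5 M); at plateau, cumulative concentration-relaxation curves built. Relaxation expressed as % of PGF2α contraction. EC50 from the log cumulative plot, mean ± SEM (n given).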

For the next assay, the target named is T1, Phosphodiesterase 3A (Sus scrofa, UniProt Q9XSW7).
T1 sequence (Q9XSW7 whole entry): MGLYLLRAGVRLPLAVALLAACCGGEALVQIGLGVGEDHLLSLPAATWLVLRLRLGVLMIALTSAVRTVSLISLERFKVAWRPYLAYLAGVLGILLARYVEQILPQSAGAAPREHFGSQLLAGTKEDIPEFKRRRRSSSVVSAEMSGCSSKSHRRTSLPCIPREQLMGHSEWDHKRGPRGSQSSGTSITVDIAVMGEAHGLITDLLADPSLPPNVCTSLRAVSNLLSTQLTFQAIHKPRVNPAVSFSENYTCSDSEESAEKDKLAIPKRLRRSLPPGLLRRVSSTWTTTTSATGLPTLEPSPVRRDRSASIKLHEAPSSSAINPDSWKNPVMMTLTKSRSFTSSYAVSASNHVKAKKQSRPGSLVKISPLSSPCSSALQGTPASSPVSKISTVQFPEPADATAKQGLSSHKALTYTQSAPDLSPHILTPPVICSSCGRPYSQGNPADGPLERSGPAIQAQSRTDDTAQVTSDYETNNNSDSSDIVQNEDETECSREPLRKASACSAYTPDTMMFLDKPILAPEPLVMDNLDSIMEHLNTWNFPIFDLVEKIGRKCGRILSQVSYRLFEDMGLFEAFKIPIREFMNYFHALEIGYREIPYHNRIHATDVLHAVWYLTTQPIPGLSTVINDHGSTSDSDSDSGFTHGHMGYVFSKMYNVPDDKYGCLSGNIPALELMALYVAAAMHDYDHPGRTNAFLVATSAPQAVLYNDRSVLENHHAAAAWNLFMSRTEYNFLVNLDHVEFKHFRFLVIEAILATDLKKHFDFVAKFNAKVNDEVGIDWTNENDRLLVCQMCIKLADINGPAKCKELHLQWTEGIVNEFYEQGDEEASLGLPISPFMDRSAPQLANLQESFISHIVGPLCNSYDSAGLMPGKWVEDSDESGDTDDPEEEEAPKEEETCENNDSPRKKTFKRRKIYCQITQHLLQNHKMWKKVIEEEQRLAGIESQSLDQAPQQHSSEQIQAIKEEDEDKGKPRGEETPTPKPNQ
Nature of the assay: Inhibition of cGMP-inhibited PDE 3 from porcine aorta. The method, boiled down: (§1)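 Porcine aorta PDE isozyme, two-step radioisotopic assay with 1 µM [3H]substrate: cGMP for type I, cAMP for types II, III and IV. Compounds dissolved in DMSO, diluted in assay buffer over 10^-8 to 10^-4 M, final DMSO under 0.4% (v/v). IC50 taken from the log concentration-inhibition plot (at least three points), mean ± SEM of at least three experiments.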

The next assay addresses T2, Phosphodiesterase 4A (Sus scrofa, UniProt O77823).
T2 sequence (O77823 whole entry): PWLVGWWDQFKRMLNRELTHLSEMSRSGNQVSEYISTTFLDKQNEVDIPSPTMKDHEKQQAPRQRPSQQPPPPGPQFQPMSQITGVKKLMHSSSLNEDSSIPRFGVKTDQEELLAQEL
Nature of the assay: Inhibition of cAMP specific-PDE 4 from porcine aorta. The method, boiled down:
as §1

A further assay deals with Phosphodiesterase 1 (Homo sapiens, UniProt P54750+Q01064+Q14123). Nature of the assay: Inhibition of Ca++ calmodulin dependent-PDE 1 from porcine aorta. The format is protein assay, Sus scrofa. As to conditions: target entry is the homologue from another species. The method, boiled down:
as §1

For assay [1], the target named is cGMP-dependent 3',5'-cyclic phosphodiesterase (Homo sapiens, UniProt O00408). Nature of the assay: Inhibition of cGMP stimulated-PDE 2 from porcine aorta. On the set-up: species or system Sus scrofa. Conditions: target entry is the homologue from another species. The essentials: as §1

Broadly, the EC50 is the concentration needed to bring the measured effect to its halfway point. As a reminder, the IC50 is the concentration that gives 50% inhibition.

Sequence of cGMP-dependent 3',5'-cyclic phosphodiesterase (O00408 whole entry): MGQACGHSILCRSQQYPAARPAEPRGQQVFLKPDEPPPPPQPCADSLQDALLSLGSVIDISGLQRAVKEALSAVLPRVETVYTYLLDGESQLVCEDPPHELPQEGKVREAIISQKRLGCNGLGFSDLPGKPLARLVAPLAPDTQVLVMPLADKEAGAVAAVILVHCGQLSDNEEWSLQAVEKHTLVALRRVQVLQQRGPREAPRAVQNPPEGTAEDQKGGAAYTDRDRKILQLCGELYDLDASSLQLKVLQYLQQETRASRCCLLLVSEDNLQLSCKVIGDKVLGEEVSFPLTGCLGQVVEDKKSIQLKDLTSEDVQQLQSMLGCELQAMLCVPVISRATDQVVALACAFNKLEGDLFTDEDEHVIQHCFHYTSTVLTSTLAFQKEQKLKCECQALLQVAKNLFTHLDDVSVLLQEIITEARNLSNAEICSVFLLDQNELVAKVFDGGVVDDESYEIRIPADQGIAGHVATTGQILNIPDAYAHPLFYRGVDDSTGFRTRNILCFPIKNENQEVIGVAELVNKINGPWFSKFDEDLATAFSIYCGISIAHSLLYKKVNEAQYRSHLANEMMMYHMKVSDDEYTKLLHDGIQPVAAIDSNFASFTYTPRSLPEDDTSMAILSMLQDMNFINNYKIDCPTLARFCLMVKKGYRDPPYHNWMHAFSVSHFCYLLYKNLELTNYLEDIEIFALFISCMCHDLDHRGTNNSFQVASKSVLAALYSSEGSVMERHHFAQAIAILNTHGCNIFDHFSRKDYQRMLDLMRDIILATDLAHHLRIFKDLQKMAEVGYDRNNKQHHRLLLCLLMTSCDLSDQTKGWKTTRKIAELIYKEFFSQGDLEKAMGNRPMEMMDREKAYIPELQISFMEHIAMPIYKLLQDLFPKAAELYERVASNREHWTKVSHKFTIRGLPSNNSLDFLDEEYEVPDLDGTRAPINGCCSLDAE

Turning to `COc1cc2c(NCc3ccc4c(c3)OCO4)ncnc2c(OC)c1OC`, it took 2.13 µM to reach a half-maximal effect in the assay filed under Sus scrofa (EC50).

For `CSc1ccc2ncnc(NCc3ccc4c(c3)OCO4)c2c1`, the concentration for half-maximal inhibition (IC50) (at Phosphodiesterase 3A; against Phosphodiesterase 4A; against Phosphodiesterase 1; in assay [1]) was greater than 100 µM in each case. This molecule also yielded an EC50 in the assay filed under Sus scrofa of 0.12 µM.

Molecule `COc1ccc2ncnc(NCc3ccc4c(c3)OCO4)c2c1` had a concentration giving a half-maximal response (EC50) in the assay filed under Sus scrofa of 1.19 µM. Also, the half-maximal inhibitory concentration (IC50) (against Phosphodiesterase 4A; at Phosphodiesterase 1; in assay [1]) was greater than 100 µM throughout.

In the case of `Clc1ccc2ncnc(NCc3ccc4c(c3)OCO4)c2c1`, the IC50 (at Phosphodiesterase 3A; against Phosphodiesterase 4A; against Phosphodiesterase 1; in assay [1]) was greater than 100 µM in each case. In the assay listed under Sus scrofa, this molecule showed a concentration giving a half-maximal response (EC50) of 0.19 µM.

In the case of `N#Cc1ccc2ncnc(NCc3ccc4c(c3)OCO4)c2c1`, the half-inhibitory concentration (IC50) (at Phosphodiesterase 3A; against Phosphodiesterase 4A; on Phosphodiesterase 1; in assay [1]) was greater than 100 µM throughout. A half-maximal effect in the assay listed under Sus scrofa (EC50) was put at 0.3 µM.

As to `Cc1ccc2ncnc(NCc3ccc4c(c3)OCO4)c2c1`, the concentration for half-maximal inhibition (IC50) (against Phosphodiesterase 3A; at Phosphodiesterase 4A; at Phosphodiesterase 1; in assay [1]) was greater than 100 µM each time. In addition, a half-maximal effect in the assay listed under Sus scrofa (EC50) was put at 1.56 µM.

For the origin of these results see ChEMBL document CHEMBL1127847, “Cyclic GMP phosphodiesterase inhibitors. 2. Requirement of 6-substitution of quinazoline derivatives for potent and selective inhibitory activity” (J Med Chem, 1994).
